Activity calls are given as the source filed them. The calls are words filed in the database; no cut-off is given here.
How the values were obtained:
L1210 [1] = assay: Cell cycle arrest in mouse L1210 cell line by accumulation at G2/M phase at 5 uM after 24 hrs; format: functional
Procedure, shortened: (§1)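 L1210 cells in RPMI 1640 with 2 mM L-glutamine, penicillin, streptomycin and 20% heat-inactivated horse serum, 5% CO2, 37 °C, exposed to several drug concentrations. Cells fixed in 70% ethanol, washed, stained 30 min at room temperature with propidium iodide plus RNAse in PBS, then flow cytometry. Read-out is percentage of cells in each cycle phase after 24 h exposure.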

L1210 [2] = assay: Cytotoxicity against mouse L1210 cell line; format: cell-based; design: Activity: concentration or dose not given beside the values; conditions: for IC50: Mus musculus, L1210; for Activity: mouse, l1210
Procedure, shortened: (§2)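 Cells grown at 37 °C under 5% CO2 in medium with 2 mM L-glutamine, penicillin, streptomycin and 20% heat-inactivated horse serum. Drug in DMSO (0.5% final) added to exponentially growing cells seeded at 0.8 × 10^5 cells/mL. Coulter counting in quadruplicate at 48 h (L1210) or 96 h (HT-29). IC50 from probit of % growth inhibition versus log dose; four independent runs in triplicate.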

HT-29 = assay: Cytotoxicity against human HT29 cell line; format: cell-based; procedure, shortened: as §2
L1210 [3] = assay: Cell cycle arrest in mouse L1210 cell line by accumulation at 8N phase at 5 uM after 24 hrs; format: functional; procedure, shortened: as §1
[4] = Effect on DNA sequence recognition assessed by DNase I footprinting assay; format: functional
Homo sapiens = species on record: Homo sapiens; assay: Inhibition of topoisomerase 2 assessed by DNA cleavage complex formation assay
Procedure, shortened: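 Cleavage complex formed on pYRG plasmid DNA by human topoisomerase II purified from placenta. Linear DNA product quantified by densitometry relative to ellipticine.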

L1210 [5] = assay: Cell cycle arrest in mouse L1210 cell line by accumulation at G2 phase at 1 uM after 24 hrs; format: functional
Procedure, shortened: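 L1210 cells grown in RPMI 1640 with 2 mM L-glutamine, penicillin, streptomycin and 20% heat-inactivated horse serum at 37 °C, 5% CO2, then drug-exposed (methods 21 h; footnote 24 h). Ethanol (70%) fixed, then washed. Stained 30 min at room temperature in PBS with […] RNase and propidium iodide. Flow cytometry gives % cells in each cycle phase.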

L1210 [6] = assay: Cell cycle arrest in mouse L1210 cell line by accumulation at G2/M phase at 1 uM after 24 hrs; format: functional; procedure, shortened: as §1
L1210 [7] = assay: Cell cycle arrest in mouse L1210 cell line by accumulation at 8N phase at 20 uM after 24 hrs; format: functional; procedure, shortened: as §1

Row | SMILES | IC50 (L1210 [2]) [µM] | IC50 (HT-29) [µM] | also measured
1 | CCCCCCc1c2c(c(C)c3c1C(=O)OC3)Oc1ccccc1O2 | 2 | 0.38 | Activity (L1210 [1]): 86%; Activity (L1210 [3]): 86%
2 | Cc1c2c(c(CCCCCN)c3c1Oc1ccccc1O3)C(=O)OC2 | 12.8 | 5.7 | –
3 | Cc1c2c(c(CCCCCC#N)c3c1C(=O)OC3)Oc1ccccc1O2 | > 10 | > 10 | –
4 | CCCCCCCCc1c2c(c(C)c3c1C(=O)OC3)Oc1ccccc1O2 | > 10 | > 10 | –
5 | Cc1c2c(c(CC(C)CC(C)(C)C)c3c1C(=O)OC3)Oc1ccccc1O2 (stereo not drawn) | > 10 | > 10 | Activity (L1210 [2]): 70%
6 | CCCCCc1c2c(c(C)c3c1C(=O)OC3)Oc1ccccc1O2 | 1.8 | 0.12 | Activity (L1210 [1]): 80%; Activity (L1210 [3]): 80%; Activity [4]: inactive; Activity (Homo sapiens): inactive
7 | Cc1c2c(c(CC(C)CC(C)(C)C)c3c1Oc1ccccc1O3)C(=O)OC2 (stereo not drawn) | 13.5 | > 10 | –
8 | Cc1c2c(c(CCCCC#N)c3c1Oc1ccccc1O3)C(=O)OC2 | 77 | 24.1 | –
9 | CCCCCCCc1c2c(c(C)c3c1Oc1ccccc1O3)C(=O)OC2 | > 10 | 21.8 | –
10 | Cc1c2ccncc2c(C)c2c1[nH]c1ccccc12 [ELLIPTECINE] | 0.19 | 14.9 | Activity (L1210 [5]): 50%
11 | CC1OC(=O)C2=C1Oc1ccccc1O2 (stereo not drawn) | > 10 | > 10 | –
12 | CCCCCc1c2c(c(C)c3c1C(=O)OC3)Oc1ccc(OC)cc1O2 | > 10 | > 10 | Activity (L1210 [2]): 78%
13 | CCCCCc1c2c(c(C)c3c1Oc1ccccc1O3)C(=O)OC2 | 7.2 | 9.2 | Activity (L1210 [1]): 35%; Activity (L1210 [3]): 35%
14 | CCCCCc1c2c(c(C)c3c1Oc1cc(OC)ccc1O3)C(=O)OC2 | > 10 | > 10 | Activity (L1210 [2]): 70%
15 | CNCCCCc1c2c(c(C)c3c1C(=O)OC3)Oc1ccccc1O2 | 2.4 | 0.54 | Activity (L1210 [1]): 86%; Activity (L1210 [3]): 86%
16 | CCCCCCCCc1c2c(c(C)c3c1Oc1ccccc1O3)C(=O)OC2 | > 10 | > 10 | –

Row | SMILES | IC50 (L1210 [2]) [µM] | IC50 (HT-29) [µM] | also measured
17 | CCc1c2c(c(C)c3c1C(=O)OC3)Oc1ccccc1O2 | > 10 | > 10 | –
18 | Cc1c2c(c(C)c3c1Oc1ccccc1O3)C(=O)OC2 | > 100 | > 100 | –
19 | CCCCCCc1c2c(c(C)c3c1C(=O)SC3)Oc1ccccc1O2 | 19 | 34.5 | –
20 | CCc1c2c(c(C)c3c1Oc1ccccc1O3)C(=O)OC2 | > 10 | > 10 | –
21 | CCCCc1c2c(c(C)c3c1Oc1ccccc1O3)C(=O)OC2 | > 100 | 17.7 | –
22 | Cc1c2c(c(C)c3cnccc13)Oc1ccccc1O2 | 1.2 | 22.1 | –
23 | CCCc1c2c(c(C)c3c1Oc1ccccc1O3)C(=O)OC2 | > 10 | > 10 | Activity (L1210 [2]): 115%
24 | Cc1c2c(c(CCCCCC(=O)O)c3c1Oc1ccccc1O3)C(=O)OC2 | > 10 | > 10 | –
25 | CCCCCCc1c2c(c(CCCCCC)c3c1Oc1ccccc1O3)C(=O)OC2 | > 10 | > 10 | –
26 | COc1cccc2c1C(=O)c1c(O)c3c(c(O)c1C2=O)C[C@@](O)(C(=O)CO)C[C@@H]3O[C@H]1C[C@H](N)[C@H](O)[C@H](C)O1 [DOXORUBICIN] | 0.029 | 0.48 | Activity (L1210 [6]): 86%
27 | Cc1c2c(c(CCCCC(=O)O)c3c1Oc1ccccc1O3)C(=O)OC2 | 89 | > 10 | –
28 | Cc1c2c(c(CCCCCC#N)c3c1Oc1ccccc1O3)C(=O)OC2 | 0.54 | 0.12 | Activity (L1210 [3]): 88%; Activity (Homo sapiens): inactive
29 | CCCc1c2c(c(C)c3c1C(=O)OC3)Oc1ccccc1O2 | > 10 | > 10 | Activity (L1210 [2]): 111%
30 | CCCCCCc1c2c(c(C)c3c1Oc1ccccc1O3)C(=O)OC2 | > 10 | 18.2 | Activity (L1210 [2]): 118.3%
31 | CCCCCCCc1c2c(c(C)c3c1C(=O)OC3)Oc1ccccc1O2 | 3.9 | 1.9 | Activity (L1210 [7]): 70%

Source: ChEMBL document CHEMBL1139834, “Synthesis and structure-activity relationships of new benzodioxinic lactones as potential anticancer drugs” (J Med Chem, 2007)
